Data reported in ChEMBL document CHEMBL3774372, “Design, physico-chemical properties and biological evaluation of some new N-[(phenoxy)alkyl]- and N-{2-[2-(phenoxy)ethoxy]ethyl}aminoalkanols as anticonvulsant agents” (Bioorg Med Chem, 2016).
Calls of active or inactive are those of the source.

Assays:
Mus musculus [1] = assay: Anticonvulsant activity in mouse assessed as protection against maximal electric shock-induced seizures at 30 mg/kg, ip measured after 0.5 hrs; type: functional, organism-based
Method in brief: (§1)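 Mice dosed ip with suspension in 0.5% methylcellulose; maximal electroshock applied at the listed time after dosing. Protection = abolition of hindlimb tonic extension component of seizure; reported as animals protected/animals tested.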

Mus musculus [2] = assay: Anticonvulsant activity in mouse assessed as protection against maximal electric shock-induced seizures at 30 mg/kg, ip measured after 4 hrs; type: functional, organism-based; method in brief: as §1
Mus musculus [3] = assay: Anticonvulsant activity in mouse assessed as protection against maximal electric shock-induced seizures at 100 mg/kg, ip measured after 4 hrs; type: functional, organism-based; method in brief: as §1
Mus musculus [4] = assay: Anticonvulsant activity in mouse assessed as protection against subcutaneous pentylenetetrazol-induced seizures at 30 mg/kg, ip measured after 0.5 hrs; type: functional, organism-based
Method in brief: (§2)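 Mice dosed ip as 0.5% methylcellulose suspension; pentylenetetrazole 85 mg/kg in 0.9% NaCl injected subcutaneously into posterior midline, animals watched at least 30 min. Protection = no threshold seizure (single clonic spasm episode lasting ≥5 s); scored protected/tested.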

Mus musculus [5] = assay: Anticonvulsant activity in mouse assessed as protection against subcutaneous pentylenetetrazol-induced seizures at 30 mg/kg, ip measured after 4 hrs; type: functional, organism-based; method in brief: as §2
Mus musculus [6] = assay: Anticonvulsant activity in mouse assessed as protection against subcutaneous pentylenetetrazol-induced seizures at 100 mg/kg, ip measured after 4 hrs; type: functional, organism-based; method in brief: as §2
Mus musculus [7] = assay: Neurotoxicity in mouse at 30 mg/kg, ip after 0.5 hrs by rotarod test; type: toxicity, organism-based; conditions: in vivo
Method in brief: (§3)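 Mice were dosed ip with compound suspended in 0.5% methylcellulose. Rotarod: a 1 in. knurled rod turning at 6 rpm. Neurotoxicity was scored as failure to stay on the rod for at least 1 min in each of three trials. Results are given as the number of animals affected out of the number tested.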

Mus musculus [8] = assay: Neurotoxicity in mouse at 30 mg/kg, ip after 4 hrs by rotarod test; type: toxicity, organism-based; conditions: in vivo; method in brief: as §3
Mus musculus [9] = assay: Neurotoxicity in mouse at 100 mg/kg, ip after 0.5 hrs by rotarod test; type: toxicity, organism-based; conditions: in vivo; method in brief: as §3
Mus musculus [10] = assay: Neurotoxicity in mouse at 100 mg/kg, ip after 4 hrs by rotarod test; type: toxicity, organism-based; conditions: in vivo; method in brief: as §3
Mus musculus [11] = assay: Neurotoxicity in mouse at 300 mg/kg, ip after 0.5 hrs by rotarod test; type: toxicity, organism-based; conditions: in vivo; method in brief: as §3
Mus musculus [12] = assay: Neurotoxicity in mouse at 300 mg/kg, ip after 4 hrs by rotarod test; type: toxicity, organism-based; conditions: in vivo; method in brief: as §3
Vibrio harveyi [13] = assay: Mutagenicity in Vibrio harveyi BB7 assessed as number of colonies after 48 hrs (reference value: 13 to 14 no_unit); type: ADME, organism-based; conditions: in vivo
Method in brief: (§4)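 Vibrio harveyi mutagenicity test: test compound was added to exponentially growing cultures (A600 = 0.1, 30 °C) and grown to OD600 0.3–0.4. Then 5 × 10^6 cells were plated on BOSS agar with neomycin (final 100 µg/mL) and incubated 48 h at 30 °C. Neomycin-resistant colonies were counted. Triplicate; controls were water, DMSO and NQNO 40 ng/mL.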

Vibrio harveyi [14] = assay: Mutagenicity in Vibrio harveyi BB7X assessed as number of colonies after 48 hrs (reference value: 15 to 16 no_unit); type: ADME, organism-based; conditions: in vivo; method in brief: as §4
Vibrio harveyi [15] = assay: Mutagenicity in Vibrio harveyi BB7M assessed as number of colonies after 48 hrs (reference value: 13 to 14 no_unit); type: ADME, organism-based; conditions: in vivo; method in brief: as §4
Vibrio harveyi [16] = assay: Mutagenicity in Vibrio harveyi BB7XM assessed as number of colonies after 48 hrs (reference value: 14 no_unit); type: ADME, organism-based; conditions: in vivo; method in brief: as §4
Vibrio harveyi [17] = assay: Antimutagenic activity against Vibrio harveyi BB7 assessed as inhibition of NQNO-induced mutagenicity after 48 hrs; type: functional
Method in brief: (§5)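 V. harveyi cultures grown exponentially to A600 0.1 at 30 °C, exposed to test compound for 15 min, then to NQNO, and grown on to A600 0.3–0.4. 5 × 10⁶ cells plated on BOSS agar with neomycin (100, final). Neomycin-resistant colonies counted after 48 h at 30 °C. Result given as % inhibition of NQNO mutagenicity; three independent repeats.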

Vibrio harveyi [18] = assay: Antimutagenic activity against Vibrio harveyi BB7X assessed as inhibition of NQNO-induced mutagenicity after 48 hrs; type: functional; method in brief: as §5
Vibrio harveyi [19] = assay: Antimutagenic activity against Vibrio harveyi BB7M assessed as inhibition of NQNO-induced mutagenicity after 48 hrs; type: functional; method in brief: as §5
Vibrio harveyi [20] = assay: Antimutagenic activity against Vibrio harveyi BB7XM assessed as inhibition of NQNO-induced mutagenicity after 48 hrs; type: functional; method in brief: as §5
Rattus norvegicus [21] = assay: Anticonvulsant activity in rat assessed as protection against maximal electric shock-induced seizures at 30 mg/kg, po measured after 1 hr; type: functional, organism-based
Method in brief: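 Rats dosed ip or orally as 0.5% methylcellulose suspension; maximal electroshock at listed time. Protection = abolition of hindlimb tonic extension; 4 rats per group, scored protected/tested.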

Rattus norvegicus [22] = assay: Neurotoxicity in rat at 30 mg/kg, po after […] by rotarod test; type: toxicity, organism-based; conditions: in vivo
Rattus norvegicus [23] = assay: Neurotoxicity in rat at 30 mg/kg, po after 0.5 hrs by rotarod test; type: toxicity, organism-based; conditions: in vivo
Rattus norvegicus [24] = assay: Neurotoxicity in rat at 30 mg/kg, po after 1 hr by rotarod test; type: toxicity, organism-based; conditions: in vivo
Rattus norvegicus [25] = assay: Neurotoxicity in rat at 30 mg/kg, po after 2 hrs by rotarod test; type: toxicity, organism-based; conditions: in vivo
Rattus norvegicus [26] = assay: Neurotoxicity in rat at 30 mg/kg, po after 4 hrs by rotarod test; type: toxicity, organism-based; conditions: in vivo
Mus musculus [27] = assay: Anticonvulsant activity in mouse assessed as protection against maximal electric shock-induced seizures at 100 mg/kg, ip measured after 0.5 hrs; type: functional, organism-based; method in brief: as §1
Mus musculus [28] = assay: Anticonvulsant activity in mouse assessed as protection against maximal electric shock-induced seizures at 300 mg/kg, ip measured after 0.5 hrs; type: functional, organism-based; method in brief: as §1
Mus musculus [29] = assay: Anticonvulsant activity in mouse assessed as protection against maximal electric shock-induced seizures at 300 mg/kg, ip measured after 4 hrs; type: functional, organism-based; method in brief: as §1
Mus musculus [30] = assay: Anticonvulsant activity in mouse assessed as protection against subcutaneous pentylenetetrazol-induced seizures at 100 mg/kg, ip measured after 0.5 hrs; type: functional, organism-based; method in brief: as §2
Mus musculus [31] = assay: Anticonvulsant activity in mouse assessed as protection against subcutaneous pentylenetetrazol-induced seizures at 300 mg/kg, ip measured after 0.5 hrs; type: functional, organism-based; method in brief: as §2
Rattus norvegicus [32] = assay: Anticonvulsant activity in rat assessed as protection against maximal electric shock-induced seizures at 30 mg/kg, po measured after […]; type: functional, organism-based
Mus musculus [33] = assay: Anticonvulsant activity in mouse assessed as protection against subcutaneous pentylenetetrazol-induced seizures at 300 mg/kg, ip measured after 4 hrs; type: functional, organism-based; method in brief: as §2
Mus musculus [34] = assay: Anticonvulsant activity in mouse assessed as protection against maximal electric shock-induced seizures at 3 mg/kg, ip measured after 0.5 hrs; type: functional, organism-based; method in brief: as §1
Mus musculus [35] = assay: Anticonvulsant activity in mouse assessed as protection against maximal electric shock-induced seizures at 10 mg/kg, ip measured after 0.5 hrs; type: functional, organism-based; method in brief: as §1

Compound | Activity (Mus musculus [1]) | Activity (Mus musculus [2]) | Activity (Mus musculus [3]) | Activity (Mus musculus [4]) | Activity (Mus musculus [5]) | Activity (Mus musculus [6]) | Activity (Mus musculus [7]) | Activity (Mus musculus [8]) | Activity (Mus musculus [9]) | Activity (Mus musculus [10]) | Activity (Mus musculus [11]) | Activity (Mus musculus [12]) | Activity (Mus musculus [27]) | Activity (Mus musculus [28]) | Activity (Mus musculus [29]) | Activity (Mus musculus [30]) | Activity (Mus musculus [31]) | Activity (Mus musculus [33]) | further results
Cc1cccc(C)c1OCCOCCNC(C)CO (configuration not stated) | inactive | inactive | inactive | inactive | inactive | inactive | Non-toxic | Non-toxic | Toxic | Non-toxic | Toxic | Non-toxic |  |  |  |  |  |  | Activity (Vibrio harveyi [13]): 24; Activity (Vibrio harveyi [14]): 29; Activity (Vibrio harveyi [15]): 27; Activity (Vibrio harveyi [16]): 19; inhibition (INH) (Vibrio harveyi [17]): 70%; inhibition (INH) (Vibrio harveyi [18]): 27%; inhibition (INH) (Vibrio harveyi [19]): 75%; inhibition (INH) (Vibrio harveyi [20]): 48%
Cc1cc(C)c(OCCNCC(O)c2ccccc2)c(C)c1 (configuration not stated) | inactive | inactive | inactive | inactive |  |  | Non-toxic | Non-toxic | Non-toxic | Non-toxic |  | Non-toxic | Active | Active | Active | inactive | inactive |  | Activity (Rattus norvegicus [21]): inactive; Activity (Rattus norvegicus [22]): Non-toxic; Activity (Rattus norvegicus [23]): Non-toxic; Activity (Rattus norvegicus [24]): Non-toxic; Activity (Rattus norvegicus [25]): Non-toxic; Activity (Rattus norvegicus [26]): Non-toxic; Activity (Rattus norvegicus [32]): inactive
CCC(CO)NCCOCCOc1c(C)cccc1C (configuration not stated) | inactive | inactive | inactive | inactive | inactive |  | Non-toxic | Non-toxic | Toxic |  | Toxic |  | Active |  |  | inactive |  | inactive | 
Cc1cc(C)c(OCCN[C@H](C)CO)c(C)c1 | Active | inactive | inactive | inactive | inactive | inactive | Non-toxic | Non-toxic | Toxic | Non-toxic | Toxic |  | Active |  |  | inactive |  |  | Activity (Mus musculus [34]): inactive; Activity (Mus musculus [35]): inactive
Cc1cccc(OCCNCC(O)c2ccccc2)c1C (configuration not stated) | inactive | inactive | inactive |  | inactive | inactive | Non-toxic | Non-toxic |  |  |  | Non-toxic | inactive | inactive | inactive | inactive | inactive | inactive | 
